The text below walks through data of ChEMBL document CHEMBL3588831, “Synthesis and in Vivo Evaluation of [123I]Melanin-Targeted Agents” (J Med Chem, 2015).

A short description of data set [1]: Retention time of the compound by HPLC method. In kind it is physicochemical.
Data set [2] is described as follows: Drug distribution in thyroid gland of C57BL/6J mouse bearing mouse B16F0 cells at 18 to 20 MBq, iv after 72 hrs by SPECT imaging study. In kind it is ADME, organism-based. As to conditions: in vivo; call rule not given here. The procedure, abridged: (§1)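 Female C57BL/6J mice (5–6 weeks) were inoculated s.c. on the left flank with 3 × 10^5 B16F0 cells in PBS and used after 11 days, with tumors 2–12 mm. Each received 18–20 MBq in 100 μL by lateral tail vein (n = 3 per tracer). Planar SPECT was done under isoflurane at 10–60 min, 3, 6, 24, 48 and 72 h. ROI pixel values were decay-corrected.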

Data set [3] has as its system Brain. The experiment in a line: Drug distribution in brain of C57BL/6J mouse bearing mouse B16F0 cells at 18 to 20 MBq, iv measured over 72 hrs by SPECT imaging study. In kind it is ADME, organism-based. As to conditions: in vivo. The procedure, abridged:
(§2)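 Female C57BL/6J mice bearing s.c. B16F0 tumors (11 days growth) received 18−20 MBq in 100 μL via lateral tail vein (n = 3). Isoflurane anesthesia (5% induction, 2−2.5% maintenance) on a 37 °C heating pad. Planar γ-camera imaging at 10−60 min (5 min frames), 3 and 6 h, 24, 48 and 72 h. Radioactivity localization assessed visually.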

Data set [4] is described as follows: Drug distribution in eyes of C57BL/6J mouse bearing mouse B16F0 cells at 18 to 20 MBq, iv measured over 72 hrs by SPECT imaging study. Type of data set: ADME, organism-based, Eye. The settings on record: in vivo. A digest of the protocol:
as §1

Data set [5] is described as follows: Drug distribution in thyroid gland of C57BL/6J mouse bearing mouse B16F0 cells at 18 to 20 MBq, iv after 24 hrs by SPECT imaging study. Type of data set: ADME, organism-based. As to conditions: in vivo. The procedure, abridged:
as §1

Data set [6] can be described thus: Drug distribution in thyroid gland of C57BL/6J mouse bearing mouse B16F0 cells at 18 to 20 MBq, iv after 3 hrs by SPECT imaging study. The settings on record: in vivo. In kind it is ADME, organism-based. The procedure, abridged: as §1
Data set [7] relates to Brain. The data set is described as follows: Drug distribution in brain of C57BL/6J mouse bearing mouse B16F0 cells at 18 to 20 MBq, iv within 1 hr by SPECT imaging study. In kind it is ADME, organism-based. As to conditions: in vivo. The procedure, abridged: as §2

The structures appear in SMILES notation.

On to `O=C(CN1Cc2ccccc2C1=O)N1CCCN(Cc2ccc([123I])cc2)CC1`, for which the Retention_time in data set [1] stood at 14.5 min. Moreover, the Drug uptake result in data set [2] is “Active”; with Brain [3], “Not Active”; in data set [4], “Active”.

As to `O=C1c2ccccc2CN1CC(=O)N1C[C@@H]2C[C@H]1CN2Cc1ccc([123I])cc1`, the Retention_time in data set [1] was 15.9 min. Besides, the Drug uptake entry is “Active” in data set [2], “Not Active” in the data set with Brain [3] and “Active” in data set [4].

Regarding `O=C(CN1Cc2ccccc2C1=O)N1CCN(Cc2ccc([123I])cc2)CC1`, in data set [1], the Retention_time was found to be 17.3 min. Besides, the Drug uptake entry in the data set on Brain [3] was “Not Active”; in data set [4], “Active”.

The compound `O=C(c1cccnc1)N1CCN(Cc2ccc([123I])cc2)CC1` returned a Retention_time in data set [1] of 16 min. Also, the Drug uptake result in data set [5] is on record as “Active”; in the data set with Brain [3], “Not Active”; in data set [4] it was “Active”.

Consider `CCN(CC)CCNC(=O)c1cnc2cc([123I])ccc2n1`, for which the Retention_time in data set [1] came out at 15.7 min. For the same compound, the Drug uptake entry (in data set [6]; in the data set on Brain [7]; in the data set with Brain [3]; in data set [4]) was “Active” in each case.
